Data set [1] relates to Liver. The experiment in a line: (§1) Half life in dog liver microsomes. The format is ADME, Canis lupus familiaris, microsome. The note with it: microsomes.
Data set [2] relates to Liver. The experiment in a line: (§2) Half life in human liver microsomes. The format is ADME, microsome. The note with it: microsomes.
The subject of data set [3] is Liver. The experiment in a line: (§3) Half life in rat liver microsomes. The format is ADME, microsome. The note with it: microsomes.
In data set [4] the target is T1, Mu-type opioid receptor (Homo sapiens, UniProt P35372). The experiment in a line: Displacement of [3H]DPN from recombinant human mu opioid receptor expressed in CHOK1 cell membranes. The gist of the method: (§4)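 Competition binding with the radioligand [3H]-DPN on membranes from CHO-K1 cells stably transfected with human recombinant μ or δ opioid receptor or guinea pig κ opioid receptor. Affinity is reported as pKi.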
T1 sequence (P35372 whole entry): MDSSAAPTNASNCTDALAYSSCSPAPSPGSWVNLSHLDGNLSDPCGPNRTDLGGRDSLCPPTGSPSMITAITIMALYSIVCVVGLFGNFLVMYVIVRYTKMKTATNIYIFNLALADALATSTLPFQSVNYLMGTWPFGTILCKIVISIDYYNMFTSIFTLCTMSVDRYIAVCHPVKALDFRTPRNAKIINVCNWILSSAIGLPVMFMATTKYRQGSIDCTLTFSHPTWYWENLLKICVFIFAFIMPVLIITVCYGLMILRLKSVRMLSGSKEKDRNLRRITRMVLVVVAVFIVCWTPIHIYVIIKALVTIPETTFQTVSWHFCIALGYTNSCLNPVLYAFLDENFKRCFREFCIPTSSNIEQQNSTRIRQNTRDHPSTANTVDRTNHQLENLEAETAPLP

In data set [5] the target is Delta-type opioid receptor (Homo sapiens, UniProt P41143). The data set can be described thus: Displacement of [3H]DPN from recombinant human delta opioid receptor expressed in CHOK1 cell membranes. The gist of the method: as §4
Chain of Delta-type opioid receptor (P41143 whole entry): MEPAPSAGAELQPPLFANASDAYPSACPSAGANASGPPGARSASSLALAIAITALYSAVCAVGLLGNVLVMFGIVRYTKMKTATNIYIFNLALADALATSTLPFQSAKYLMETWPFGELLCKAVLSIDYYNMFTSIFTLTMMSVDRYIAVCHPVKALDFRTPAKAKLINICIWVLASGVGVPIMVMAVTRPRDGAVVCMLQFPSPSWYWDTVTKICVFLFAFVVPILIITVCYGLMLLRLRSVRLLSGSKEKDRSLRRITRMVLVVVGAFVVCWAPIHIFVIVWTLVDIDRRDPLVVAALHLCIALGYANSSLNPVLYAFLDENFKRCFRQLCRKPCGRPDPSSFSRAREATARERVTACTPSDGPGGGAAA
Data set [6] has as its target Kappa-type opioid receptor (Cavia porcellus, UniProt P41144). The data set can be described thus: Displacement of [3H]DPN from guinea pig kappa opioid receptor expressed in CHOK1 cell membranes. An outline of the steps:
as §4

Data set [7] in a line: as §1. The format is ADME, Canis lupus familiaris, microsome. The note with it: liver microsomes.
Data set [8] can be described thus: as §2. The format is ADME, microsome. The note with it: liver microsomes.
A short description of data set [9]: as §3. The note with it: liver microsomes. The format is ADME, microsome.
Data set [10] addresses T1, Mu-type opioid receptor. The experiment in a line: Intrinsic activity at recombinant human mu opioid receptor expressed in CHOK1 cells by [35S]GTPgammaS binding assay relative to DAMGO. The format is functional, cell-based. The gist of the method:
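Membranes from CHO-K1 cells stably transfected with human recombinant μ-opioid receptor; agonist activity measured as [35S]-GTPγS binding. Maximum compound-evoked response minus basal, expressed as percentage of the maximum response evoked by DAMGO.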

Chain of Kappa-type opioid receptor (P41144 whole entry): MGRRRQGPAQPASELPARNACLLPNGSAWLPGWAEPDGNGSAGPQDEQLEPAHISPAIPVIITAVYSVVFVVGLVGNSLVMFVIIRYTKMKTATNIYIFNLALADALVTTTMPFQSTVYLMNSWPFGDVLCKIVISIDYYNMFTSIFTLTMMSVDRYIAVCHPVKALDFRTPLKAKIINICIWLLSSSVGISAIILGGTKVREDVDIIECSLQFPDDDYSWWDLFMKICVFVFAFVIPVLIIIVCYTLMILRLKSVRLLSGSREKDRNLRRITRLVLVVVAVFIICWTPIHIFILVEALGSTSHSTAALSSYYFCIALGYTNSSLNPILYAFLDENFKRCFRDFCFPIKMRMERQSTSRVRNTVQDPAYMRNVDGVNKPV

As for `CCCCCCCN1[C@@H]2CC[C@@H]1CC(c1cccc(C(N)=O)c1)C2` (some centres not stated), the t1/2 in the data set with Liver [1] is listed as 2 min; with Liver [2], 10 min; with Liver [3] it was 7 min. For the same molecule, the Ki is 31.6 nM at Mu-type opioid receptor [4] and 501 nM in [5].
For `CCCCCCCN1[C@@H]2CC[C@@H]1CC(c1cccc(C(N)=O)c1)C2` (relative stereo), the values for the t1/2 in the data set on Liver [1], with Liver [2] and in the data set with Liver [3] were 20 min, 40 min and above 90 min, respectively. In addition, the Ki at Mu-type opioid receptor [4] is 0.398 nM; in data set [6] it was 0.398 nM; in data set [5] it was 3.16 nM.
As to `NC(=O)c1cccc(C2C[C@H]3CC[C@H](C2)N3CCCOc2ccccc2)c1` (relative stereo), the half-life in data set [7] was 7 min; in data set [8], above 90 min; in data set [9] it was 2 min. The figures for the Ki (on Mu-type opioid receptor [4]; in [6]; in [5]) were 0.2 nM, 0.794 nM and 3.98 nM, respectively.
For `NC(=O)c1cccc(C2C[C@H]3CC[C@H](C2)N3CC(O)Cc2ccccc2)c1` (relative stereo), the half-life in data set [7] and in [8] was above 90 min each time. The t1/2 in the data set on Liver [3] is listed as 31 min. Besides, the Ki on Mu-type opioid receptor [4] is 0.251 nM; in [6], 0.316 nM; in data set [5] it was 3.98 nM.
As for `Oc1cccc(C2C[C@H]3CC[C@H](C2)N3CCCc2ccccc2)c1` (relative stereo; 12a), the half-life worked out at 2 min in data set [7], 15 min in data set [8] and 2 min in data set [9]. Also, the values for the Ki (at Mu-type opioid receptor [4]; in data set [6]; in data set [5]) were 0.1 nM, 0.1 nM and 0.794 nM, respectively.
With `CCCCCCCN1[C@@H]2CC[C@@H]1CC(c1cccc(O)c1)C2` (relative stereo; 17a), the t1/2 in the data set with Liver [1] is listed as 2 min; in the data set with Liver [2], 10 min. For the same molecule, in data set [9], the half-life was determined as 3 min. Also, the inhibition constant Ki on Mu-type opioid receptor [4] was 0.251 nM; in data set [6], 0.251 nM; in data set [5], 2.51 nM.
Take `CCCCCCCN1[C@@H]2CC[C@@H]1CC(c1cccc(O)c1)C2` (relative stereo; 17b): the figures for the t1/2 with Liver [1], in the data set with Liver [2] and in the data set on Liver [3] were 9 min, 2 min and 2 min, respectively. Moreover, the inhibition constant (Ki) was 20 nM on Mu-type opioid receptor [4], 25.1 nM in data set [6] and 251 nM in [5].
Take `Oc1cccc(C2C[C@H]3CC[C@H](C2)N3Cc2c(F)cccc2F)c1` (relative stereo; 18a): the results for the half-life in [7] and in data set [9] were 20 min and 2 min, respectively. For the same molecule, the t1/2 in the data set with Liver [2] was 29 min. For the same molecule, the figures for the Ki (at Mu-type opioid receptor [4]; in [6]; in data set [5]) were 15.8 nM, 5.01 nM and 158 nM, respectively.
Molecule `Oc1cccc(C2C[C@H]3CC[C@H](C2)N3CCCOc2ccccc2)c1` (relative stereo; 19a) had a t1/2 with Liver [1] of 9 min. In addition, the half-life in data set [8] turned out to be 25 min; in [9] it was 2 min. Further, the inhibition constant (Ki) on Mu-type opioid receptor [4] is 0.1 nM; in data set [6], 0.251 nM; in [5] it was 1.58 nM.
For the molecule `CC(C)(C)c1ccc(CN2[C@@H]3CC[C@@H]2CC(c2cccc(O)c2)C3)cc1` (relative stereo; 20a), the values for the half-life in [7] and in [9] were 5 min and 2 min, respectively. In the data set with Liver [2], this molecule returned a t1/2 of 16 min. For the same molecule, the figures for the Ki (at Mu-type opioid receptor [4]; in [6]; in data set [5]) were 0.1 nM, 0.1 nM and 0.501 nM, respectively.
Regarding `CC(C)(C)c1ccc(CN2[C@@H]3CC[C@@H]2CC(c2cccc(O)c2)C3)cc1` (relative stereo; 20b), the t1/2 in the data set on Liver [1] amounted to 7 min; in the data set on Liver [2], 67 min. Moreover, the values for the inhibition constant (Ki) (on Mu-type opioid receptor [4]; in data set [6]; in data set [5]) were 2 nM, 3.16 nM and 31.6 nM, respectively.
Regarding `O=C1c2ccccc2C(=O)N1CCCCN1[C@@H]2CC[C@@H]1CC(c1cccc(O)c1)C2` (relative stereo; 21a), the half-life in [7] came to 11 min; in data set [8], 33 min; in [9] it was 18 min. Further, the inhibition constant (Ki) is 0.794 nM at Mu-type opioid receptor [4], 0.794 nM in data set [6] and 25.1 nM in [5].
`O=C1c2ccccc2C(=O)N1CCCCN1[C@@H]2CC[C@@H]1CC(c1cccc(O)c1)C2` (relative stereo; 21b): the t1/2 with Liver [1] turned out to be 12 min; with Liver [2], 38 min; in the data set with Liver [3] it was 21 min. Further, the Ki was 39.8 nM at Mu-type opioid receptor [4], 79.4 nM in data set [6] and 794 nM in data set [5].
Take `O=C(CN1[C@@H]2CC[C@@H]1CC(c1cccc(O)c1)C2)C1CCCCC1` (relative stereo; 22a): the half-life in [7] came out at 2 min; in data set [8] it was 12 min; in data set [9], 2 min. The results for the Ki (at Mu-type opioid receptor [4]; in data set [6]; in data set [5]) were 0.1 nM, 0.01 nM and 0.501 nM, respectively.
Consider `Oc1cccc(C2C[C@H]3CC[C@H](C2)N3CC(O)Cc2ccccc2)c1` (relative stereo; 23a), for which the half-life in data set [7] and in data set [9] was 2 min throughout. For the same molecule, in the data set on Liver [2], the t1/2 was 32 min. In addition, the Ki was 0.251 nM on Mu-type opioid receptor [4] and 6.31 nM in data set [5].
For `NC(=O)c1cccc(C2C[C@H]3CC[C@H](C2)N3CCCc2ccccc2)c1` (relative stereo; 24a), the t1/2 in the data set on Liver [1] and in the data set on Liver [3] was above 90 min each time. The same molecule yielded a half-life in data set [8] above 90 min. In addition, the Ki was 0.126 nM on Mu-type opioid receptor [4], 0.158 nM in data set [6] and 1.26 nM in [5].
As to `NC(=O)c1cccc(C2C[C@H]3CC[C@H](C2)N3CCCc2ccccc2)c1` (relative stereo; 24b), the results for the t1/2 in the data set on Liver [1] and in the data set on Liver [3] were 18 min and 11 min, respectively. Besides, the Ki was 15.8 nM on Mu-type opioid receptor [4] and 200 nM in [5].
Turning to `NC(=O)c1cccc(C2C[C@H]3CC[C@H](C2)N3Cc2c(F)cccc2F)c1` (relative stereo; 26a), the half-life in [7] and in [8] was above 90 min throughout. The t1/2 in the data set on Liver [3] worked out at 26 min. For the same molecule, the Ki was 31.6 nM on Mu-type opioid receptor [4], 15.8 nM in [6] and 316 nM in data set [5].
In the data set with Liver [3], `NC(=O)c1cccc(C2C[C@H]3CC[C@H](C2)N3Cc2c(F)cccc2F)c1` (relative stereo; 26b) displayed a t1/2 of 74 min. Moreover, the inhibition constant Ki on Mu-type opioid receptor [4] is 1260 nM; in data set [6] it was 398 nM; in data set [5] it was 5010 nM.
On to `CC(C)(C)c1ccc(CN2[C@@H]3CC[C@@H]2CC(c2cccc(C(N)=O)c2)C3)cc1` (relative stereo; 28a), for which the half-life in [7], in data set [8] and in data set [9] was above 90 min throughout. The Ki at Mu-type opioid receptor [4] was 0.1 nM; in [6] it was 0.1 nM; in [5], 1.58 nM.
`NC(=O)c1cccc(C2C[C@H]3CC[C@H](C2)N3CCCCN2C(=O)c3ccccc3C2=O)c1` (relative stereo; 29a): the half-life is 18 min in data set [7], above 90 min in [8] and above 90 min in data set [9]. The Ki was 1.58 nM on Mu-type opioid receptor [4], 3.16 nM in [6] and 79.4 nM in data set [5].
The molecule `NC(=O)c1cccc(C2C[C@H]3CC[C@H](C2)N3CC(=O)C2CCCCC2)c1` (relative stereo; 30a) registered a t1/2 in the data set on Liver [1] of 21 min. For the same molecule, the half-life was above 90 min in data set [8] and 70 min in [9]. For the same molecule, the inhibitory constant (Ki) on Mu-type opioid receptor [4] is 0.158 nM; in [6], 0.1 nM; in data set [5], 2 nM.
`NC(=O)c1cccc(C2C[C@H]3CC[C@H](C2)N3CC(=O)C2CCCCC2)c1` (relative stereo; 30b): the t1/2 in the data set on Liver [1] was 9 min; in the data set with Liver [3], 81 min. Moreover, the inhibition constant Ki was 15.8 nM at Mu-type opioid receptor [4], 20 nM in data set [6] and 398 nM in data set [5].
The corresponding values for `NC(=O)c1cccc(C2C[C@H]3CC[C@H](C2)N3CC(O)Cc2ccccc2)c1` (stereo in doubt; 31b) are 59 min, 14 min, 31.6 nM, 79.4 nM and 501 nM.
In the case of `C[C@H]1CN(C[C@H](Cc2ccccc2)C(=O)NCC(=O)O)CC[C@@]1(C)c1cccc(O)c1` [ALVIMOPAN], the half-life in data set [7], in data set [8] and in [9] was above 90 min each time. Besides, the Intrinsic activity on Mu-type opioid receptor [10] is -6%. For the same molecule, the Ki in data set [6] and in data set [5] was 5.01 nM throughout.
On to `C[N+]1(CC2CC2)CC[C@]23c4c5ccc(O)c4O[C@H]2C(=O)CC[C@@]3(O)[C@H]1C5` (some centres not stated) [METHYLNALTREXONE], for which the half-life in [7], in data set [8] and in data set [9] was above 90 min throughout. Also, at Mu-type opioid receptor [10], the Intrinsic activity was determined as 24%. In addition, the Ki was 7.94 nM at Mu-type opioid receptor [4] and 20 nM in data set [6].

Source of the values: ChEMBL document CHEMBL4020770, “Discovery of N-substituted-endo-3-(8-aza-bicyclo[3.2.1]oct-3-yl)-phenol and -phenyl carboxamide series of μ-opioid receptor antagonists” (Bioorg Med Chem Lett, 2017).
